Measurements of several laboratories.
Sample: Caco-2

| SMILES | concentration | time | pH | quantity | result |
| --- | --- | --- | --- | --- | --- |
| O=C(O)c1cn(-c2ccc(-c3ccc(C(=O)N4CCNCC4)cc3)cc2)cc(O)c1=O | – | – | – | Papp A→B | 0.2 ×10⁻⁶ cm/s |
| C[C@H]1O[C@@H](O[C@H]2[C@@H](O)C[C@H](O[C@H]3[C@@H](O)C[C@H](O[C@H]4CC[C@@]5(C)[C@H](CC[C@@H]6[C@@H]5C[C@@H](O)[C@]5(C)[C@@H](C7=CC(=O)OC7)CC[C@]65O)C4)O[C@@H]3C)O[C@@H]2C)C[C@H](O)[C@@H]1O | 5 µM | 2 h | – | Papp A→B | 0.27 ×10⁻⁶ cm/s |
| N#C[C@@]12C[C@@H]1[C@@H](n1cnc3c(N[C@@H](C4CCC4)C4CC4)nc(I)nc31)[C@H](O)[C@@H]2O | – | – | – | Papp A→B | 5.97 ×10⁻⁶ cm/s |
| Cn1nc2c(=O)n(C3CC3)ncc2c1[C@](O)(c1cnc(C(F)(F)F)c(Cl)c1)C(F)(F)F | – | – | – | Papp A→B | 43.4 ×10⁻⁶ cm/s |
| N#Cc1cc(-c2ccc(C(=O)N3CCNCC3)cc2)ccc1-n1cc(O)c(=O)c(C(=O)O)c1 | – | – | – | Papp A→B | 0.3 ×10⁻⁶ cm/s |
| Cc1c(C(=O)O)ccc2c3n(nc12)[C@@H]1[C@H](C3)N(CC2CC2)[C@@]2(C(=O)Nc3cc(Cl)ccc32)[C@H]1c1cccc(Cl)c1F | – | – | – | Papp A→B | 84 ×10⁻⁶ cm/s |
| CCCCC(CC)CNC(=N)NC(=N)NCCCCCCNC(=N)NC(=N)NCC(CC)CCCC (stereo not shown) | 5 µM | 2 h | – | Papp B→A | 0.37 ×10⁻⁶ cm/s |
| CC(C)C[C@H](NC(=O)[C@@H]1COCCCCCC(=O)NCC(=O)N2CCC[C@H]2C(=O)N1)C(=O)[C@@]1(C)CO1 | 10 µM | 2 h | pH 7.4 | Papp A→B | 0.454 ×10⁻⁶ cm/s |
| CCn1cc(C2CC2)c2c(Cc3ccc(C(F)(F)F)nc3)n(C)nc2c1=O | – | – | – | Papp A→B | 38.7 ×10⁻⁶ cm/s |
| Cc1c(N(C)C)ccc2cc(C(=O)NS(=O)(=O)c3ccccc3-c3ccccc3)oc12 | 2 µM | 2 h | pH 7.2 | Papp B→A | 14.3 ×10⁻⁶ cm/s |
